Compound activity deposited in PubChem BioAssay by several laboratories.
RGS4 act: potentiators or activators of RGS4; HEK293 M3R/inducible RGS4, carbachol calcium flux Fluo4; hits give low values; B-score at 10 µM; 310,000 compounds, 0.92% hits; AID 463111;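 active = B-score of the integrated calcium signal more than 4 SD below the library mean, with starting fluorescence not abnormally high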;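 note: negative B-score means reduced calcium response which marks RGS4 activation or potentiation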
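Assay system: HEK293 FlpIn-TREx cells, stable M3R, doxycycline-inducible RGS4 / Probe or stimulus: carbachol, ECmax concentration / Times: overnight RGS4 induction, 30 min dye load 37 °C, 20 min compound RT / Signal: kinetic calcium fluorescence imaging with Fluo4-AM dye, 2 µM / Measure: Agonist-evoked peak-minus-minimum fluorescence over baseline, integrated ratio, B score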
MrgX1 PAM: human MrgX1 positive allosteric modulation, primary screen. MrgX1-HEK293, Fluo-4 calcium flux, FDSS; hits give high values. B-score at 10 µM. 310,000 compounds, 0.63% hits;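 active = plate-corrected calcium response at least 3 library SD above typical, normal starting fluorescence, not activating the receptor alone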;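 note: compound read alongside a low EC10 to EC30 dose of BAM8-22 agonist; peak minus trough fluorescence over baseline measured at the second addition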
Target sequence (Q96LB2 whole entry, looked up): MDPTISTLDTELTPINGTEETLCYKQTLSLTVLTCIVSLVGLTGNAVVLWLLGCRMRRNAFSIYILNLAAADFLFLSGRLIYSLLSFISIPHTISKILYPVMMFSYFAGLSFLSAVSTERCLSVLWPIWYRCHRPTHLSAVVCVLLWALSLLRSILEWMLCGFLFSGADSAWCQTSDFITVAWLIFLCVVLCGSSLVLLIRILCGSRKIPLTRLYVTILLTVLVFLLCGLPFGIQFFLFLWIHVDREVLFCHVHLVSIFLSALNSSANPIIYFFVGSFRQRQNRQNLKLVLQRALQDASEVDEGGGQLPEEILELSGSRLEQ
RGS4 block: human RGS4 inhibition. P49798. HEK293 M3R/RGS4 inducible, Fluo-4 calcium flux; hits give high values; triggered by carbachol at its EC20. B-score at 10 µM. 310,000 compounds, 0.45% hits;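 active = B-score, a plate-corrected calcium signal, over three deviations above library mean, with baseline fluorescence within five deviations of library mean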;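 note: RGS4 expression induced by doxycycline in cells with stable M3 receptor; B-score is computed from the integrated fluorescence ratio over baseline after carbachol; higher B-score means a larger calcium signal and so more RGS4 inhibition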
Target sequence (P49798 whole entry, looked up): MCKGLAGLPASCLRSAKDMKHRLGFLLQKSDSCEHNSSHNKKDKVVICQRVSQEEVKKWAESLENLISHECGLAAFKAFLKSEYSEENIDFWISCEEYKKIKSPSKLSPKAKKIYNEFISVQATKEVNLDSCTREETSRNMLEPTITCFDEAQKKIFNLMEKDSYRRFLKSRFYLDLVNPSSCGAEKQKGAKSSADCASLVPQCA
MrgX1 antagonist: antagonists of human MrgX1 receptor. MRGX1-HEK293 calcium flux, Fluo-4, BAM8-22 antagonism; hits give low values. B-score at 10 µM. 310,000 compounds, 1.3% hits. AID 588676;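 active = calcium-response B-score plate-corrected more than 3 library SD below zero, starting fluorescence within 5 deviations, no agonist response on first addition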;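 note: peak minus trough fluorescence over baseline after final BAM8-22 challenge near maximal dose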
KCC2 mod: KCC2 (human) Cl- transport modulation; B-score of Tl+ flux slope (higher = more flux/activation; lower = inhibition) at 10 µM; Q9H2X9; 190,000 compounds, 2.2% hits; KCC2 cells, thallium flux FluoZin-2 fluorescence;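 active = thallium flux slope and its plate-corrected score both differing from the plate sample mean at a set confidence after two filtering rounds, in either direction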;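 note: slope of fluorescence scaled to starting intensity during 10 to 20 s after thallium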
MrgX1 ag: agonists of human MrgX1 receptor. MrgX1-HEK293 cells, Fluo-4 calcium fluorescence, agonist mode; hits give high values. B-score at 10 µM. 310,000 compounds, 0.44% hits;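 active = calcium response B-score plate-corrected fluorescence ratio at least 3 library SD, with starting fluorescence B-score inside 5 SD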
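Material: HEK293 cells stably expressing human MrgX1 receptor | Quantity: 15,000 cells per well | Times: Cells plated overnight, dye loaded 0.5 h 37 °C, 0.5 h room temperature | Measured by: Kinetic Fluo-4 NW fluorescence of intracellular calcium | Control set: Positive and negative controls per plate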
MrgX1 allo conf: reconfirmed allosteric activator of human MrgX1 receptor; MrgX1-HEK293, Fluo-4 calcium fluorescence, FDSS; shares compounds with MrgX1 PAM; AID 602413; 1,200 compounds, 13% hits; activation (ratio percentage), % at 10 µM;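 active = ratio at least 3 SD above the weak peptide control, stable starting fluorescence, no direct agonism earlier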;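 note: compound followed by low BAM8-22 agonist challenge near EC20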
HEK293 Ca flux: activity in parental HEK293 cells lacking MrgX1; shares compounds with MrgX1 antagonist; 4,000 compounds, 2% hits; Fluo-4 calcium fluorescence, FDSS; fluorescence ratio F(max-min)/F0 at 10 µM;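 active = duplicate-averaged calcium fluorescence ratio at least three times the standard deviation of buffer wells, a nonspecific response in parental cells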
HEK293 Ca counter: activity in parental HEK293 cells without MrgX1 | shares compounds with MrgX1 antagonist | parental HEK293 calcium flux, Fluo-4 fluorescence ratio; hits give high values | fluorescence ratio F(max-min)/F0 at 10 µM | 4,000 compounds, 0.4% hits;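 active = calcium fluorescence ratio, averaged over duplicates, at least 3 SD of the buffer-well ratio, meaning a nonspecific response in receptor-free cells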;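 note: untransfected parental HEK293 lacking MrgX1 used as counterscreen for MrgX1 allosteric activators; fluorescence change taken during the second addition on a kinetic imager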
HEK293 Ca cntr2: MrgX1 activator counter-screen hit in parental HEK293 cells; AID 624115; Fluo-4 calcium fluorescence (FDSS); hits give high values; fluorescence ratio F(max-min)/F0 at 10 µM; 4,000 compounds, 8.7% hits; shares compounds with MrgX1 antagonist;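 active = calcium fluorescence ratio at least three times the spread of buffer wells, meaning a non-specific response in parental cells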
Large screens that a line does not name were inactive (follow-up assays come after a bar, where shown); ! = a repeat was not active. Most compounds without a hit are left out; they make up all but 4.7% or so of the library.

O=C(COc1ccc2c(c1)OCO2)NC12CC3CC(CC(C3)C1)C2	MrgX1 PAM 11 | MrgX1 allo conf inactive | HEK293 Ca flux inactive | HEK293 Ca counter inactive | HEK293 Ca cntr2 inactive
CCOC(=O)c1c(C)nc2ccccc2c1-c1ccccc1	MrgX1 PAM 7.6 | MrgX1 allo conf inactive | HEK293 Ca flux inactive | HEK293 Ca counter inactive | HEK293 Ca cntr2 inactive
COc1ccccc1CN(C)CC(=O)Nc1ccccc1-c1ccccc1	MrgX1 PAM 10 | MrgX1 allo conf inactive | HEK293 Ca flux inactive | HEK293 Ca counter inactive | HEK293 Ca cntr2 inactive
O=C(NCCCN1CCOCC1)c1ccc(CSc2ccc(Cl)cc2)cc1	MrgX1 PAM 9.06 | MrgX1 allo conf inactive | HEK293 Ca flux inactive | HEK293 Ca counter inactive | HEK293 Ca cntr2 inactive
Cc1cc(O)cc(C)c1Cl	MrgX1 PAM 17 (no result: KCC2 mod) | MrgX1 allo conf inactive | HEK293 Ca flux inactive | HEK293 Ca counter inactive | HEK293 Ca cntr2 inactive
CCOC(=O)c1cc(-c2ccc(OC)cc2)nn1-c1ccc(C(=O)O)cc1	MrgX1 PAM 6.5 | MrgX1 allo conf inactive | HEK293 Ca flux inactive | HEK293 Ca counter inactive | HEK293 Ca cntr2 inactive
O=C(Cn1cnc2c(nnn2Cc2ccccc2F)c1=O)N1CCN(c2ccccc2)CC1	none (no result: KCC2 mod)
COc1ccc(-c2cc(C(=O)N3CCN(c4ncccn4)CC3)c3ccccc3n2)c(OC)c1	MrgX1 PAM 7.4 | MrgX1 allo conf inactive | HEK293 Ca flux inactive | HEK293 Ca counter inactive | HEK293 Ca cntr2 71
CCCCN1CC[C@H]2C=CC[C@@H](C(=O)Nc3ccc(Cl)cc3Cl)[C@H]2C1=O	MrgX1 PAM 6.9 (no result: KCC2 mod) | MrgX1 allo conf inactive | HEK293 Ca flux inactive | HEK293 Ca counter inactive | HEK293 Ca cntr2 inactive
CS(=O)(=O)Nc1cccc(C2=NN(C(=O)CCCC(=O)O)C(c3cccs3)C2)c1 (centres undefined)	none (no result: KCC2 mod)
CCOC(=O)CN1C(=O)CC(c2ccc([N+](=O)[O-])cc2)C1=O (centres undefined)	none (no result: KCC2 mod)
Cc1ccc(Oc2ncccc2CO)cc1	none
COc1ccc(CNc2cccc3[nH]c(C(F)(F)F)nc23)cc1OC	none (no result: KCC2 mod)
Cc1n[nH]c(C)c1S(=O)(=O)N1CCc2ccccc2C1	MrgX1 PAM 8.4 (no result: KCC2 mod) | MrgX1 allo conf inactive | HEK293 Ca flux inactive | HEK293 Ca counter inactive | HEK293 Ca cntr2 inactive
Nc1ccc(Oc2ccc(Br)cc2)cc1	MrgX1 PAM 8.4 | MrgX1 allo conf inactive | HEK293 Ca flux inactive | HEK293 Ca counter inactive | HEK293 Ca cntr2 inactive
C=C(C)COc1ccc(-c2[nH]ncc2-c2ccc(Br)cc2)c(O)c1	MrgX1 PAM 18.6 | MrgX1 allo conf 10.2% | HEK293 Ca flux inactive | HEK293 Ca counter inactive | HEK293 Ca cntr2 inactive
CC(C)(C)c1ccc(-n2ncc3c2CCCC3NC(=O)CN2CCCC2=O)cc1 (centres undefined)	MrgX1 PAM 13.3 (no result: KCC2 mod) | MrgX1 allo conf inactive | HEK293 Ca flux inactive | HEK293 Ca counter inactive | HEK293 Ca cntr2 inactive
Cc1nc(Oc2ccccc2)c2ccsc2n1	MrgX1 PAM 9.77 | MrgX1 allo conf 4.8% | HEK293 Ca flux inactive | HEK293 Ca counter inactive | HEK293 Ca cntr2 inactive
C=C(C)COc1ccc(-c2[nH]ncc2-c2ccccc2OC)c(O)c1	MrgX1 PAM 17.7 (no result: KCC2 mod) | MrgX1 allo conf inactive | HEK293 Ca flux inactive | HEK293 Ca counter inactive | HEK293 Ca cntr2 inactive
O=S(=O)(CCSc1nc2ccccc2o1)c1nc2ccccc2s1	none
O=C(c1ccc(Cl)s1)N1CCN(C23CC4CC(CC(C4)C2)C3)CC1	none (no result: KCC2 mod)
COc1cc(N)c(C(O)c2nccc3cc(OC)c(OC)cc23)cc1OC (centres undefined)	none (no result: KCC2 mod)
Cc1ccc(CC(=O)Nc2ccccc2-c2ccccc2)cc1C	MrgX1 PAM 21 | MrgX1 allo conf inactive | HEK293 Ca flux inactive | HEK293 Ca counter inactive | HEK293 Ca cntr2 inactive
OCc1cn(-c2ccccc2)nc1-c1ccc2c(c1)OCCO2	MrgX1 PAM 39 (no result: KCC2 mod) | MrgX1 allo conf 21% | HEK293 Ca flux inactive | HEK293 Ca counter inactive | HEK293 Ca cntr2 inactive
CC(Cc1ccccc1)Nc1ncnc2c1ncn2C1OC(CO)C(O)C1O (centres undefined)	MrgX1 PAM 7.6 (no result: KCC2 mod) | MrgX1 allo conf inactive | HEK293 Ca flux inactive | HEK293 Ca counter inactive | HEK293 Ca cntr2 inactive
COc1ccccc1-c1nc2ccccc2nc1-c1ccccc1	MrgX1 PAM 8.97 | MrgX1 allo conf inactive | HEK293 Ca flux inactive | HEK293 Ca counter 51.3 | HEK293 Ca cntr2 inactive
Oc1ccc(C2CNCCc3c2cc(O)c(O)c3Cl)cc1 (centres undefined)	MrgX1 PAM 6.7! (no result: KCC2 mod) | MrgX1 allo conf inactive | HEK293 Ca flux inactive | HEK293 Ca counter inactive | HEK293 Ca cntr2 inactive
COc1ccc(NC(=O)CN(C)C(=O)CCCN2C(=O)c3cccc4cccc(c34)C2=O)cc1	none (no result: KCC2 mod)
COc1ccc(-c2csc3nc(-c4cccnc4)nc(Cl)c23)cc1OC	MrgX1 PAM 6.66 | MrgX1 allo conf 3.9% | HEK293 Ca flux inactive | HEK293 Ca counter inactive | HEK293 Ca cntr2 inactive
COc1ccccc1C(=O)COC(=O)Cn1nc(C)c([N+](=O)[O-])c1C	none (no result: KCC2 mod)
COc1cc(/C=C2/SC(=O)NC2=O)ccc1OC(=O)c1ccco1	none (no result: KCC2 mod)
CCOC(=O)c1c(C)nc2c(c1-c1ccccc1)C(=O)c1ccccc1-2	MrgX1 PAM 9.3 (no result: KCC2 mod) | MrgX1 allo conf inactive | HEK293 Ca flux inactive | HEK293 Ca counter inactive | HEK293 Ca cntr2 inactive
Cc1nc(Nc2ccccc2F)c2oc3ccccc3c2n1	MrgX1 PAM 6.96 (no result: KCC2 mod) | MrgX1 allo conf inactive | HEK293 Ca flux inactive | HEK293 Ca counter inactive | HEK293 Ca cntr2 inactive
CCc1ccc(OCC(=O)NC2CCCCC2)c(Br)c1	MrgX1 PAM 8.29 (no result: KCC2 mod) | MrgX1 allo conf inactive | HEK293 Ca flux inactive | HEK293 Ca counter inactive | HEK293 Ca cntr2 inactive
CCC1CCCCN1S(=O)(=O)c1ccc(NC(=O)c2cccnc2)cc1 (centres undefined)	none (no result: KCC2 mod)
c1ccc(Sc2ncnc3c2oc2ccccc23)cc1	MrgX1 PAM 12.2 | MrgX1 allo conf 21.8% | HEK293 Ca flux inactive | HEK293 Ca counter inactive | HEK293 Ca cntr2 inactive
Cc1nnc2sc(COc3ccccc3)nn2c1=O	none (no result: KCC2 mod)
CCc1ccc(/C=N/NC(=O)c2nnn(-c3nonc3N)c2C(C)C)cc1	none (no result: KCC2 mod)
O=C(Nc1ccc(Br)cc1)NC1CCCCCCC1	none (no result: KCC2 mod)
CCC(C)[C@H](NC(=O)N1CCn2c1nc1ccccc12)C(=O)NCCc1ccc(OC)c(OC)c1 (some centres undefined)	none (no result: KCC2 mod)
